Reference: ChEMBL document CHEMBL1649083, “Discovery of novel inhibitors of the NorA multidrug transporter of Staphylococcus aureus” (2011)

target: T1, Quinolone resistance protein NorA (Staphylococcus aureus) (UniProt P0A0J7); assay: Inhibition of NorA in Staphylococcus aureus 1199B assessed as reduction in ethidium bromide efflux at 50 uM by fluorimetry after 5 mins
T1 sequence (whole entry): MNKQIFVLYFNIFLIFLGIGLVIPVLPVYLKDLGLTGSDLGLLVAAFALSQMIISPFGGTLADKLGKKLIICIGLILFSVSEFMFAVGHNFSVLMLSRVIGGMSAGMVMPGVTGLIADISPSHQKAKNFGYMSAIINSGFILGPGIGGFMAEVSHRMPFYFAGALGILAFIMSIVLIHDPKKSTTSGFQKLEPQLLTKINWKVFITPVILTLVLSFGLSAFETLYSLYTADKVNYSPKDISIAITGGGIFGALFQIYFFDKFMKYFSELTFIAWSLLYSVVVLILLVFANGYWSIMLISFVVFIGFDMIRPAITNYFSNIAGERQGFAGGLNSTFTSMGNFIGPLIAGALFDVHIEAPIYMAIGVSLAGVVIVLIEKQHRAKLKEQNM
Procedure, shortened: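 S. aureus SA-1199B (NorA overexpressing via promoter up-mutation; GrlA A116E), EtBr-loaded cells. EtBr loss measured fluorometrically over a 5 min time course, in duplicate, as mean total efflux. Percent reduction calculated versus efflux without compound. Test compound at 50 μM; increasing concentrations were also run for dose-response profiles.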

How did the inhibition turn out when `COCCN1C(=O)/C(=C/c2ccc(O[C@@H](C)C(=O)O)c(OC)c2)S/C1=N\c1ccccc1` was run?
Its inhibition is 10.6%.

`Fc1ccc([C@@H]2CCNC[C@H]2COc2ccc3c(c2)OCO3)cc1` was tested. Which inhibition did it give?
The inhibition was 73%.

How did the inhibition turn out when `COc1cc(/C=C2\S/C(=N\c3ccccc3)N([C@@H]3CCCC[C@@H]3C)C2=O)ccc1OCC(=O)O` was run?
The inhibition was 32.6%.

How did the inhibition turn out when `CCC(C)N1C(=O)S/C(=C\c2ccc(-c3cc(C(=O)O)ccc3Cl)o2)C1=O` (stereo not given) was run?
Its inhibition is 74.7%.

With `CCOC(=O)c1cn(C2CC2)c2cc(N3CCC4=C(C3)C(O)CCS4)c(N)cc2c1=O` (stereo not given) as the compound, how does the inhibition read?
The inhibition was 26.3%.

For `CCCOc1ccc(-c2cc(OCCN3CCCCC3)c3ccccc3n2)cc1`, which inhibition is on record?
The inhibition was 88.5%.

For `CCOc1cc(C2C(C#N)=C(N)Oc3[nH]nc(C)c32)ccc1OCc1cccc(F)c1` (single isomer, unassigned), which inhibition is on record?
Its inhibition is 4.9%.

Which inhibition does the source give for `Cc1ccc([C@H]2C(C#N)=C(N)Oc3cc(C)oc(=O)c32)o1` here?
Its inhibition is 0%.

For `CN1CCN(CCCN2c3ccccc3Sc3ccc(Cl)cc32)CC1`, which inhibition is on record?
Its inhibition is > 78%.

For `CCOC(=O)c1cn(C2CC2)c2c(C)c(N3CCC4=C(C3)C(=O)CCS4)c(N)cc2c1=O`, which inhibition is on record?
The inhibition was 36.8%.

With `OCCN1CCN(CC/C=C2\c3ccccc3Sc3ccc(C(F)(F)F)cc32)CC1` as the compound, how does the inhibition read?
The inhibition was 72%.

How did the inhibition turn out when `CCOC(=O)c1cn(C2CC2)c2cc(N3CCC4=C(C3)/C(=N/OC)C(C)CS4)c(F)cc2c1=O` (stereo not given) was run?
Its inhibition is 86.9%.

How did the inhibition turn out when `CCOC(=O)c1cn(C2CC2)c2cc(N3CCC4=C(C3)/C(=N/OC)C(C)CS4)c(N)cc2c1=O` (stereo not given) was run?
The inhibition was 19.7%.

Which inhibition does the source give for `Cn1c(-c2ccc(OCCN3CCOCC3)cc2)cc(=O)c2ccccc21` here?
Its inhibition is 0%.

For `CCOC(=O)c1cn(C2CC2)c2c(C)c(N3CCC4=C(C3)C(O)CCS4)c(N)cc2c1=O` (stereo not given), which inhibition is on record?
The inhibition was 47.3%.

With `Cc1ccc(-n2c(SCc3ccc(C(=O)O)cc3)nnc2-c2ccc(Cl)cc2)cc1` as the compound, how does the inhibition read?
The inhibition was 1.3%.

`COc1ccc(-c2cc(=O)c3ccccc3n2C)cc1` was tested. Which inhibition did it give?
The inhibition was 0%.

For `CCCOc1ccc(-c2cc(O)c3ccccc3n2)cc1`, which inhibition is on record?
The inhibition was 0%.

For `Cc1ccc(S(=O)(=O)Nc2ccc3[nH]c(-c4ccco4)nc3c2)cc1`, which inhibition is on record?
The inhibition was 67.5%.

With `O=C1NC(=O)/C(=C/c2ccc(-c3cc(C(=O)O)ccc3Cl)o2)S1` as the compound, how does the inhibition read?
The inhibition was 15.5%.

For `N#Cc1c(-c2ccc(F)cc2)cc(-c2ccccc2)nc1SCC(=O)N1CCC[C@@H]1C(=O)O`, which inhibition is on record?
The inhibition was 36.3%.

`CCOC(=O)c1cn(C2CC2)c2c(C)c(N3CCC4=C(C3)C(=O)C(C)CS4)c(N)cc2c1=O` (stereo not given) was tested. Which inhibition did it give?
The inhibition was 50.5%.

Which inhibition does the source give for `CCCOc1ccc(C2=CSc3ccccc3N2C)cc1` here?
Its inhibition is 0%.

With `CCCOc1ccc(-c2cc(=O)c3ccccc3s2)cc1` as the compound, how does the inhibition read?
Its inhibition is 6.3%.

`COc1ccc(OC[C@H]2CN(C)CC[C@@H]2c2ccccc2)cc1` was tested. Which inhibition did it give?
The inhibition was 47%.

`Cc1sc([C@@H]2C(C#N)=C(N)OC3=C2C(=O)CC(C)(C)C3)cc1COc1ccc(Br)cc1` was tested. Which inhibition did it give?
Its inhibition is 0%.

`Cc1ccc(N2CCN(C3=Nc4cc(Cl)ccc4Oc4ccccc43)CC2)cc1` was tested. Which inhibition did it give?
Its inhibition is 35.1%.

How did the inhibition turn out when `CCOC(=O)c1cn(C2CC2)c2cc(N3CCC4=C(C3)C(=O)C(C)CS4)c(N)cc2c1=O` (stereo not given) was run?
Its inhibition is 63.5%.

With `CCOC(=O)CCCSc1nc2c(c(C(F)(F)F)c1C#N)CC(C)CC2` (stereo not given) as the compound, how does the inhibition read?
The inhibition was 48.6%.

Which inhibition does the source give for `CCOc1ccc(C2C(C(=O)Nc3cccnc3)=C(C)Nc3nc(CCCO)nn32)cc1OC` (stereo not given) here?
The inhibition was 14.8%.

How did the inhibition turn out when `CCOC(=O)c1cn(C2CC2)c2c(C)c(N3CCC4=C(C3)/C(=N/OC)C(C)CS4)c(N)cc2c1=O` (stereo not given) was run?
Its inhibition is 21.4%.

With `COc1cc(/C=C2\S/C(=N\c3ccccc3)N(c3ccccc3)C2=O)cc(Cl)c1OCC(N)=O` as the compound, how does the inhibition read?
Its inhibition is 18.3%.

With `CN(C)CCOc1ccc(-c2cc(=O)c3ccccc3n2C)cc1` as the compound, how does the inhibition read?
The inhibition was 4.4%.

With `CCOc1ccc(-c2cc(=O)c3ccccc3n2C)cc1` as the compound, how does the inhibition read?
Its inhibition is 10.8%.

`CCOC(=O)c1cn(C2CC2)c2cc(N3CCC4=C(C3)C(=O)CCS4)c(N)cc2c1=O` was tested. Which inhibition did it give?
Its inhibition is 35.7%.

For `c1ccc(CCN(Cc2ccccc2)Cc2cccc(OCc3ccccc3)c2)cc1`, which inhibition is on record?
The inhibition was 0%.

How did the inhibition turn out when `CCOC(=O)c1cn(C2CC2)c2cc(N3CCC4=C(C3)/C(=N/OC)CCS4)c(N)cc2c1=O` was run?
Its inhibition is 74.5%.

For `CCCOc1ccc(-c2cc(=O)c3cc(OC)c(O)cc3n2C)cc1`, which inhibition is on record?
The inhibition was 9.1%.

Which inhibition does the source give for `O=C(O)c1ccc(N2C(=O)C[C@@H](S/C(=N\c3ccccc3)Nc3ccccc3)C2=O)cc1` here?
Its inhibition is 0%.

Which inhibition does the source give for `Cn1c(-c2ccc(O)cc2)cc(=O)c2cc(O)c(O)cc21` here?
Its inhibition is 0%.

How did the inhibition turn out when `CCCCOc1ccc([C@H]2C(C#N)=C(N)Oc3cc(N(CC)CC)ccc32)cc1` was run?
The inhibition was 20.5%.

How did the inhibition turn out when `Cn1c(-c2ccccc2)cc(=O)c2cc(O)c(O)cc21` was run?
The inhibition was 0%.

`N#Cc1c(SCc2ccc(Cl)nc2)nc2c(c1C(F)(F)F)CCCC2` was tested. Which inhibition did it give?
Its inhibition is 41.3%.

Which inhibition does the source give for `OCCN1CCN(CCCN2c3ccccc3Sc3ccc(C(F)(F)F)cc32)CC1` here?
Its inhibition is 75%.

How did the inhibition turn out when `Cn1c(-c2ccc(O)cc2)cc(=O)c2ccccc21` was run?
The inhibition was 0%.

Which inhibition does the source give for `N#Cc1c(SCc2ccc(C(=O)O)cc2)nc2c(c1C(F)(F)F)CCCCC2` here?
Its inhibition is 67.1%.

With `CSc1ccc2c(c1)N(CCC1CCCCN1C)c1ccccc1S2` (stereo not given) as the compound, how does the inhibition read?
The inhibition was > 88%.

With `C=CCOc1c(I)cc(/C=C2\C(=O)N(c3ccc(C(=O)O)cc3)N=C2c2ccccc2)cc1OC` as the compound, how does the inhibition read?
Its inhibition is 3.8%.

How did the inhibition turn out when `CCOC(=O)C1SC(NC(=S)NC(=O)c2ccccc2)=NC1C` (stereo not given) was run?
The inhibition was 23.2%.

How did the inhibition turn out when `CCCOc1ccc(-c2cc(OCCN(CC)CC)c3ccccc3n2)cc1` was run?
Its inhibition is 93.4%.

Which inhibition does the source give for `NS(=O)(=O)c1ccc(NC2=NC(=O)C(CC(=O)O)S2)cc1` (stereo not given) here?
The inhibition was 0%.

With `CCN(CC)CCOc1cc(-c2ccc(OCCN3CCCCC3)cc2)nc2ccccc12` as the compound, how does the inhibition read?
Its inhibition is 65.6%.

Which inhibition does the source give for `CC(C)Oc1ccc(-c2cc(=O)c3ccccc3n2C)cc1` here?
The inhibition was 10.3%.

With `CCOC(=O)Nc1ccc2c(c1)N(C(=O)CCN1CCN(CCO)CC1)c1ccccc1CC2` as the compound, how does the inhibition read?
The inhibition was 0%.

`COc1ccccc1C1=Nc2ccccc2SC1` was tested. Which inhibition did it give?
The inhibition was 0%.

Which inhibition does the source give for `CCCOc1ccc(-c2cc(=O)c3cc(OC)c(OC)cc3n2C)cc1` here?
The inhibition was 0%.

How did the inhibition turn out when `CN1C(=O)S/C(=C/c2ccc(-c3cc(C(=O)O)ccc3Cl)o2)C1=O` was run?
Its inhibition is 20.9%.

For `N#Cc1c(C(F)(F)F)cc(Cc2ccccc2)nc1SCc1ccc(C(=O)O)cc1`, which inhibition is on record?
The inhibition was 41.8%.

For `COc1cc2c(=O)cc(-c3ccccc3)n(C)c2cc1OC`, which inhibition is on record?
The inhibition was 9.4%.

For `CCCOc1ccc(-c2cc(=O)c3ccccc3n2CCN(CC)CC)cc1`, which inhibition is on record?
The inhibition was 57.3%.

For `CCOC(=O)c1cn(C2CC2)c2c(C)c(N3CCC4=C(C3)/C(=N/OC)CCS4)c(N)cc2c1=O`, which inhibition is on record?
The inhibition was 54.4%.

How did the inhibition turn out when `CCC(C)N1C(=O)S/C(=C/c2ccc(C(=O)O)cc2)C1=O` (stereo not given) was run?
Its inhibition is 0%.

Which inhibition does the source give for `CCN(CC)CCOc1ccc(-c2cc(=O)c3ccccc3n2C)cc1` here?
Its inhibition is 1.7%.

`Cc1ccc(N(CC(=O)Nc2ccc(C(N)=O)cc2)S(=O)(=O)c2ccccc2)cc1C` was tested. Which inhibition did it give?
Its inhibition is 0.6%.

`CCc1c(O)nc(SCC(=O)Nc2nc3ccccc3s2)[nH]c1=O` was tested. Which inhibition did it give?
The inhibition was 19.1%.

With `c1ccc(C2=Nc3ccccc3SC2)cc1` as the compound, how does the inhibition read?
Its inhibition is 0%.

With `CN(C)CCCN1c2ccccc2Sc2ccc(Cl)cc21` as the compound, how does the inhibition read?
The inhibition was 76%.

`CCOC(=O)c1cn(C2CC2)c2cc(N3CCNCC3)c(F)cc2c1=O` was tested. Which inhibition did it give?
The inhibition was 20.8%.

For `COc1ccc(OC[C@@H]2CN(C)CC[C@H]2c2ccccc2)cc1` (relative stereo), which inhibition is on record?
Its inhibition is 50%.

How did the inhibition turn out when `CCOC(=O)c1cn(C2CC2)c2cc(N3CCC4=C(C3)/C(=N/O)C(C)CS4)c(F)cc2c1=O` (stereo not given) was run?
Its inhibition is 22.5%.

With `CCCOc1ccc(-c2cc(=O)c3ccccc3o2)cc1` as the compound, how does the inhibition read?
Its inhibition is 32.4%.

Which inhibition does the source give for `COc1cc(/C=C2/SC(Nc3ccccc3F)=NC2=O)ccc1OCC(=O)O` here?
Its inhibition is 11.9%.

With `CCOC(=O)c1cn(C2CC2)c2c(C)c(N3CCC4=C(C3)/C(=N/O)C(C)CS4)c(N)cc2c1=O` (stereo not given) as the compound, how does the inhibition read?
Its inhibition is 90%.

With `COc1cccc(CNC(C)C(O)c2ccccc2)c1` (stereo not given) as the compound, how does the inhibition read?
The inhibition was 2.8%.

How did the inhibition turn out when `CCCOc1ccc(-c2cc(=O)c3ccccc3n2CCN2CCCCC2)cc1` was run?
Its inhibition is 75.1%.
